Laboratory results: PMC3972499 (Scientific Reports, 2014)
Entries after “also recorded” stand apart in the source; their conditions may differ. Positions of bridges follow the written chain, without caps; N, C: chain ends. Residues, ends and D or L forms follow the SMILES beside them.

Assays:
[1] = test system: m1.5-2 chimera (hNav1.5 with DIII/S3–S4 of hNav1.7); experiment: Whole-cell patch clamp, HEK293 cells, chimera M1.5-2; assay type: cell-based, human; conditions: read-out: estimated IC50, room temperature, data points mean ± S.E., 3–5 cells
[2] = test system: m1.7-1 chimera (hNav1.7 with DII/S3–S4 of hNav1.5); experiment: Whole-cell patch clamp, HEK293 cells, chimera M1.7-1; assay type: cell-based, human; conditions: read-out: estimated IC50, room temperature, data points mean ± S.E., 3–5 cells
[3] = test system: hNav1.5 chimeras with S3–S4 fragments replaced by those from hNav1.7; experiment: Loss-of-function assay, whole-cell patch clamp, hNav1.5 chimeras; assay type: cell-based, human; conditions: 1 μM, HEK293
[4] = test system: hNav1.7 chimeras with S3–S4 fragments replaced by those from hNav1.5; experiment: Gain-of-function assay, whole-cell patch clamp, hNav1.7 chimeras; assay type: cell-based, human; conditions: 1 μM, HEK293
[5] = test system: m1.7-4 chimera (hNav1.7 with DII + DIII + DIV S3–S4 of hNav1.5); experiment: Whole-cell patch clamp, HEK293 cells, chimera M1.7-4; assay type: cell-based, human; conditions: read-out: estimated IC50, room temperature, data points mean ± S.E., 3–5 cells
[6] = test system: M1.5-5 chimera (hNav1.5 with DII/S3–S4 of rNav1.4); experiment: Loss-of-function assay, whole-cell patch clamp, chimera M1.5-5; assay type: cell-based; conditions: 50 μM SSCM-1
WT-rNav1.3 = experiment: Whole-cell patch clamp, WT-rNav1.3; assay type: cell-based; conditions: 50 μM SSCM-1
Summary of the method: (§1)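 Whole-cell recording at room temperature. Peptide stock was 1 mM in double-distilled water, stored in aliquots at −20°C, then diluted to the stated test concentration.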

[7] = test system: M1.4-1 chimera (rNav1.4 with DII/S3–S4 of hNav1.5); experiment: Gain-of-function assay, whole-cell patch clamp, chimera M1.4-1; assay type: cell-based
[8] = test system: TTX-R currents expressed on DRG cells; experiment: Whole-cell patch clamp, TTX-R currents on DRG cells; assay type: cell-based; conditions: 10 μM SSCM-1, containing 200 μM TTX
wild type hNav1.5 = wild type hNav1.5 (Homo sapiens, UniProt Q14524); experiment: Whole-cell patch clamp, HEK293 cells, wild type hNav1.5; assay type: cell-based
Chain of wild type hNav1.5 (Q14524 whole entry): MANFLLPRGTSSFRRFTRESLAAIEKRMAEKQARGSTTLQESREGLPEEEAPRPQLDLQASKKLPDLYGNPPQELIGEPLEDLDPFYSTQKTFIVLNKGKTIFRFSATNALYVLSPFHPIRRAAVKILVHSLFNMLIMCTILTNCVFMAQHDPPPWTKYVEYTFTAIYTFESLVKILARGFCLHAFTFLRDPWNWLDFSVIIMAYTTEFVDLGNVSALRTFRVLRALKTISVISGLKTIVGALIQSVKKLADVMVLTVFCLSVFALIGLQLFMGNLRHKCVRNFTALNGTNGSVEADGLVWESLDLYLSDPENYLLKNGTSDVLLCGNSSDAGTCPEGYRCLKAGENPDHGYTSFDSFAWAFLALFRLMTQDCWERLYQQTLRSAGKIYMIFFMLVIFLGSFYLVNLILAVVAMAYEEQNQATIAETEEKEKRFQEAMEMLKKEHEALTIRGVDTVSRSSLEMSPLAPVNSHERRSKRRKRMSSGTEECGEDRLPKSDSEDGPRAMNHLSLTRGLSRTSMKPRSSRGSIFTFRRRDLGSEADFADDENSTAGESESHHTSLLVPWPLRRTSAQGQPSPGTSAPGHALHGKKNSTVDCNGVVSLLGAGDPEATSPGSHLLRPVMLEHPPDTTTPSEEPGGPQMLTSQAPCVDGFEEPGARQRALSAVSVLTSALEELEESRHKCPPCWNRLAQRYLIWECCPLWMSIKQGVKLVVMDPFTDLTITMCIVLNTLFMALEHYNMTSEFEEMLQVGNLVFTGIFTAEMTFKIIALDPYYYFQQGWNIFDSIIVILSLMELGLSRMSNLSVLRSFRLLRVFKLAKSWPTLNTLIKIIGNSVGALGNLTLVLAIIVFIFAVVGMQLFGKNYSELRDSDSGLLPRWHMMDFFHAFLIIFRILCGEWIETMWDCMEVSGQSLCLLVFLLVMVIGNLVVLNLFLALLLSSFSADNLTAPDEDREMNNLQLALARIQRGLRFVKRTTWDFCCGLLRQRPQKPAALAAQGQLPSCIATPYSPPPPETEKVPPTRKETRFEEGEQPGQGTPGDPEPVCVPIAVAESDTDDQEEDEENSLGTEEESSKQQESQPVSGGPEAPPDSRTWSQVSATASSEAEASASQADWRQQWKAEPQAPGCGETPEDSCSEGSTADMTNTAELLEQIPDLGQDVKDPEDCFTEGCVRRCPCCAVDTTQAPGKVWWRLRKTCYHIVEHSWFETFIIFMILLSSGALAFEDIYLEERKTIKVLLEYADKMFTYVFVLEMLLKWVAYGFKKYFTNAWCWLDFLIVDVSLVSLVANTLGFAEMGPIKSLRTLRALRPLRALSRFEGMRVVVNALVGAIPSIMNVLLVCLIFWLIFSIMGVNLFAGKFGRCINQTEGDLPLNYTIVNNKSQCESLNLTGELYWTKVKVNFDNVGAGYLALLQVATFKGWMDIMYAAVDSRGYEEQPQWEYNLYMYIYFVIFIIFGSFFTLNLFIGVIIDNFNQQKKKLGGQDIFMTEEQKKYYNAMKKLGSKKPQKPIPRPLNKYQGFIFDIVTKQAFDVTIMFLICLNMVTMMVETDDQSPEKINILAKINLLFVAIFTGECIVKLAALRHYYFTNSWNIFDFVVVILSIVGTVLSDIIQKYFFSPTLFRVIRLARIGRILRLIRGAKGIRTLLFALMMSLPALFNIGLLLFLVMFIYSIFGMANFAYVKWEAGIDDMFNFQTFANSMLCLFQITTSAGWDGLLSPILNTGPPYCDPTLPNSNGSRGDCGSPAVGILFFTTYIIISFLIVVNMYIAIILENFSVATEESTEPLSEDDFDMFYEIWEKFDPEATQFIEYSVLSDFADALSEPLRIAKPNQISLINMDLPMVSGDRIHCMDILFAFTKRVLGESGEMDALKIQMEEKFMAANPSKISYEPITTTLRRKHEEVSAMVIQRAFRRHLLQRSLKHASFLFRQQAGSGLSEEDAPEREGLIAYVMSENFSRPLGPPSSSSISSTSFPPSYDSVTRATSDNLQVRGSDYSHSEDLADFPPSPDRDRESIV
Summary of the method: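 HEK293 cells expressing hNav1.5, grown in DMEM with 10% FBS (5% CO2, 37°C). Pipette solution: 140 mM CsF, 10 mM NaCl, 1 mM EGTA, 10 mM HEPES, pH 7.3. Bath solution: 140 mM NaCl, 3 mM KCl, 1 mM MgCl2, 1 mM CaCl2, 10 mM HEPES, pH 7.3. Run at room temperature. Peptide stock 1 mM in ddH2O. Concentration–response curves used points as mean ± S.E. from 3–5 cells.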

WT-rNav1.4 = experiment: Whole-cell patch clamp, WT-rNav1.4; assay type: cell-based; conditions: 50 μM SSCM-1
Summary of the method: as §1

SMILES | IC50 [1] [nM] | IC50 [2] [nM] | Sensitivity to JZTX-III inhibition of hNav1.5 chimeras [3] | Sensitivity to JZTX-III of hNav1.7 chimeras [4] | IC50 [5] [nM] | inhibition of chimera M1.5-5 currents [6] | inhibitory effect on rNav1.3 currents, in words (WT-rNav1.3) | inhibition of chimera M1.4-1 currents ([7]; 50 μM SSCM-1) [%] | inhibitory effect on chimeric rNav1.4 (M1.4-1) currents, in words ([7]; gain-of-function) | inhibition of TTX-R currents, in words [8] | IC50 (wild type hNav1.5) [nM] | inhibition at 10 µM (wild type hNav1.5; HEK293, read-out: inhibition of wild type hNav1.5 currents) [%] | inhibitory effect on rNav1.4 currents, in words (WT-rNav1.4)
CC(C)[C@H](NC(=O)[C@H](C)NC(=O)[C@@H]1CSSC[C@@H]2NC(=O)[C@@H]3CCCN3C(=O)[C@@H]3CCCN3C(=O)[C@H](CCCCN)NC(=O)CNC(=O)[C@H](CCCNC(=N)N)NC(=O)CNC(=O)[C@@H]3CSSC[C@H](NC(=O)[C@H](C)NC(=O)[C@H](Cc4ccc(O)cc4)NC(=O)CNC(=O)[C@H](CCCCN)NC(=O)[C@H](CSSC[C@H](NC(=O)[C@H](CCC(=O)O)NC(=O)CNC(=O)[C@@H](N)CC(=O)O)C(=O)NCC(=O)NCC(=O)N[C@@H](Cc4ccccc4)C(=O)N[C@@H](Cc4c[nH]c5ccccc45)C(=O)N[C@@H](Cc4c[nH]c5ccccc45)C(=O)N[C@@H](CCCCN)C(=O)N3)NC2=O)C(=O)N[C@@H](CO)C(=O)N[C@@H](CCCCN)C(=O)N[C@@H]([C@@H](C)O)C(=O)N[C@@H](Cc2c[nH]c3ccccc23)C(=O)NCC(=O)N[C@@H](Cc2c[nH]c3ccccc23)C(=O)N1)C(=O)N[C@@H](CCC(=O)O)C(=O)N[C@@H](C)C(=O)N1CCC[C@H]1C(=O)O [JZTX-III, jingzhaotoxin-III] (H-DGECGGFWWKCGRGKPPCCKGYACSKTWGWCAVEAP-OH; disulfide 4-19, 11-24, 18-31; N-terminus and C-terminus assumed) | 1050 | 736 | lost its sensitivity to JZTX-III inhibition | gained partial sensitivity to JZTX-III | 476 | – | – | – | – | – | – | – | –
CC[C@H](C)[C@H](NC(=O)CNC(=O)[C@@H](NC(=O)[C@H](CCCNC(=N)N)NC(=O)[C@@H](NC(=O)[C@H](CO)NC(=O)[C@H](CC(N)=O)NC(=O)[C@H](CCCCN)NC(=O)[C@H](Cc1ccc(O)cc1)NC(=O)[C@H](CCCCN)NC(=O)[C@@H](N)CCSC)[C@@H](C)O)C(C)C)C(=O)N[C@@H](CC(=O)O)C(=O)N[C@H](C(=O)NCC(=O)N[C@@H](CO)C(=O)N[C@H](C(=O)N[C@@H](CCC(=O)O)C(=O)N[C@@H](CC(C)C)C(=O)N[C@@H](CCC(=O)O)C(=O)N[C@@H](CC(C)C)C(=O)N[C@@H](CCC(N)=O)C(=O)N[C@@H](CCSC)C(=O)N[C@@H](CC(N)=O)C(=O)N[C@@H](CCCNC(=N)N)C(=O)N[C@@H](CCCNC(=N)N)C(=O)N[C@@H](Cc1ccc(O)cc1)C(=O)O)[C@@H](C)CC)[C@@H](C)O [SSCM-1, Screened-Sodium-Channel-Interacting peptide-1] (H-MKYKNSTRVGIDTGSIELELQMNRRY-OH) | – | – | – | – | – | about 15% | subtle inhibitory activity; also recorded: almost no detectable inhibitory effect | 15 | a detectable inhibitory effect | subtle inhibitory activity; also recorded: could not inhibit TTX-R currents | ~2880 | > 90 | subtle inhibitory activity; also recorded: almost no detectable inhibitory effect
